The record followed here is ChEMBL document CHEMBL1148461, “Discovery of the first non-peptide full agonists for the human bradykinin B(2) receptor incorporating 4-(2-picolyloxy)quinoline and 1-(2-picolyl)benzimidazole frameworks” (J Med Chem, 2004).

The target of assay [1] is T1, B2 bradykinin receptor (Cavia porcellus, UniProt O70526).
T1 sequence (O70526 whole entry): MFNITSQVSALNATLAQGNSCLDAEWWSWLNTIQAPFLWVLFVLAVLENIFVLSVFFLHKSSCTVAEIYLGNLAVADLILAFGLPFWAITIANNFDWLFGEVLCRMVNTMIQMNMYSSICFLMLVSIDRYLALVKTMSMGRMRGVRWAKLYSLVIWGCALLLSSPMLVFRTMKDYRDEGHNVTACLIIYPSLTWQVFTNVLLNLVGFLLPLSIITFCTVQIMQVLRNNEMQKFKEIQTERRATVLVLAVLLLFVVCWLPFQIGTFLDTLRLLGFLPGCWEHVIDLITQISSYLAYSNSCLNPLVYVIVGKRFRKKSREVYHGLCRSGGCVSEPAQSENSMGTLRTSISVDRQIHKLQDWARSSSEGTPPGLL
The experiment in a line: Concentration required to inhibit specific binding of [3H]-BK(0.06 nM) to the bradykinin receptor B2. The essentials:
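Guinea pig (male Hartley) ileum membranes in pH 6.8 TES buffer with phenanthroline, bacitracin, DTT, captopril and 0.1% BSA; 0.2 mg protein/mL incubated with 0.06 nM [3H]BK and varying test concentrations, 60 min at room temperature; filtration on glass fiber filters, scintillation counting. Nonspecific binding with 1 μM unlabeled BK. IC50 averaged over at least three determinations.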

Assay [2] deals with T2, B2 bradykinin receptor (Homo sapiens, UniProt P30411).
T2 sequence (P30411 whole entry): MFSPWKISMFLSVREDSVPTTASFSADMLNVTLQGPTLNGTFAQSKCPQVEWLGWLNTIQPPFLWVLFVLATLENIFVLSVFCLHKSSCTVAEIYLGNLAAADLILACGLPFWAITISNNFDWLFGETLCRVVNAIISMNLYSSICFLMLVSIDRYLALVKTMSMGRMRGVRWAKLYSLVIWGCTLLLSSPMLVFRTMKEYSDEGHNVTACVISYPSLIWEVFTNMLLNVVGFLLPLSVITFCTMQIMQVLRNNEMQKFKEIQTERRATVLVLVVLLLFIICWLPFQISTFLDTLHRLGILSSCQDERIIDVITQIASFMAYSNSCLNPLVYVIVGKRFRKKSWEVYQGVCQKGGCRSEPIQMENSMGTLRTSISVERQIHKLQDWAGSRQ
As to the kind of experiment: Inhibition of [3H]BK (1.0 nM) binding to the human bradykinin receptor B2, expressed in CHO cells. It counts as cell-based. The gist of the method: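 Whole CHO (dhfr-) cells stably expressing human B2, seeded 3.0 × 10^4 cells/well and cultured 1 day. Incubated with 1.0 nM [3H]BK plus test compound for 2 h at 4 °C in pH 7.2 HEPES/N-methyl-D-glucamine buffer with bacitracin, enalaprilat and 0.1% BSA. Cells lysed in SDS/NaOH for scintillation counting. Nonspecific binding with 1 μM BK; three experiments.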

The target in assay [3] is T3, B2 bradykinin receptor (Homo sapiens) (UniProt P30411).
T3 sequence (whole entry): T2 sequence (P30411 whole entry)
The experiment in a line: (§1) Relative induced inositol phosphate formation in CHO cells expressing the human B2 receptor compared to bradykinin (10 nM). It counts as functional, cell-based. The gist of the method:
(§2)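 Human B2-expressing CHO cells labeled with [3H]inositol (1 μCi/mL) for 24 h, preincubated with 10 mM LiCl, then exposed to compound for 30 min at 37 °C. Stopped with 5% TCA; IP1–IP3 separated by anion-exchange chromatography and counted. Basal radioactivity subtracted; response expressed relative to 10 nM BK.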

In assay [4] the target is T3, B2 bradykinin receptor (Homo sapiens). The assay is described as §1. The class given is functional, cell-based. The gist of the method: as §2
This is another data set of the same source.

Assay [5] shares this target. As to the kind of experiment: Relative agonistic activity (10 uM) induced inositol phosphate formation in CHO cells expressing the human B2 receptor compared to bradykinin (10 nM). The class given is functional, cell-based. The gist of the method:
as §2

The target in assay [6] is T1, B2 bradykinin receptor. As to the kind of experiment: Concentration required to inhibit specific binding of [3H]-BK(0.06 nM) to the B2 receptor in guinea pig ileum membrane;. The class given is tissue-based. The essentials: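 Male Hartley guinea pig ileum membranes (homogenised, 1000g debris spin, 10000g pellet) at 0.2 mg protein/mL in pH 6.8 TES buffer with 1,10-phenanthroline, bacitracin, DTT, captopril, 0.1% BSA; incubated with 0.06 nM [3H]BK and varying compound concentrations, 60 min room temperature; GF/B filtration, scintillation counting. Nonspecific binding with 1 μM unlabeled BK; three experiments; IC50 averaged from ≥3 determinations.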

Assay [7] relates to WI-38. As to the kind of experiment: Relative agonistic activity (10 uM) induced PGE-2 production in human fibroblast WI-38 cells compared to bradykinin (100 nM). The class given is functional. The gist of the method:
(§3)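 WI-38 human fibroblasts seeded 1 × 10^5 cells/well in E-MEM with 1% FBS, cultured 24 h. Medium replaced with Hanks-BSA buffer, then test compound for 30 min at 37 °C. Supernatant PGE2 measured by EIA, with control (no compound) subtracted. Result expressed relative to 100 nM BK.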

Assay [8] deals with WI-38. As to the kind of experiment: Relative agonistic activity (1 uM) induced PGE-2 production in human fibroblast WI-38 cells compared to bradykinin (100 nM). The class given is functional. The gist of the method:
as §3

SMILES strings stand for the structures. Where only a bound is given, the exact number is not on record here.

What is called IC50 is the midpoint of a concentration-inhibition curve. A higher IC50 goes with a need for much substance.

As to `CNC(=O)c1ccc(/C=C/C(=O)NCC(=O)N(C)c2ccc(Cl)c(COc3cccc4c(OCC(=O)O)cc(C)nc34)c2Cl)cc1`, the IC50 was 50 nM in assay [1] and above 1000 nM in assay [2].
Turning to `CNC(=O)c1ccc(/C=C/C(=O)NCC(=O)N(C)c2ccc(Cl)c(COc3cccc4c(OCc5ccccn5)cc(C)nc34)c2Cl)cc1OC`, the Relative agonistic activity in assay [3] was found to be 73.9%; in assay [4] it was 54.9%. The compound further showed an IC50 in assay [2] of 0.69 nM.
Consider `CCOC(=O)COc1cc(C)nc2c(OCc3c(Cl)ccc(N(C)C(=O)CNC(=O)/C=C/c4ccc(C(=O)NC)cc4)c3Cl)cccc12`, for which the IC50 in assay [1] stood at 20 nM; in assay [2], 2.6 nM. Further, the figures for the Relative agonistic activity in assay [5] and in assay [3] were 66.4% and 53.7%, respectively.
`Cc1cc(OCc2ccccn2)c2cccc(OCc3c(Cl)ccc(N(C)C(=O)CNC(=O)/C=C/c4ccc(C(=O)Nc5ccncc5)cc4)c3Cl)c2n1`: the values for the Relative agonistic activity in assay [3] and in assay [4] were 47.4% and 36.7%, respectively. This compound showed an IC50 in assay [2] of 0.4 nM.
As to `CC(=O)Nc1ccc(/C=C/C(=O)NCC(=O)N(C)c2ccc(Cl)c(COc3cccc4c(OCc5ccccn5)cc(C)nc34)c2Cl)cn1`, the IC50 in assay [1] and in assay [2] was 1.2 nM in each case. In addition, the Relative agonistic activity in assay [3] turned out to be 57%; in assay [4], 43.4%.
`Cc1cc(OCc2ccccn2)c2cccc(OCc3c(Cl)ccc(N(C)C(=O)CNC(=O)/C=C/c4ccc(NC(=O)c5ccncc5)cc4)c3Cl)c2n1`: the Relative agonistic activity was 26.9% in assay [3] and 42.3% in assay [4]. For the same compound, the results for the IC50 in assay [6] and in assay [2] were 6.1 nM and 0.56 nM, respectively.
Take `CCOC(=O)Cn1c(OC)nc2c(OCc3c(Cl)ccc(N(C)C(=O)CNC(=O)/C=C/c4ccc(NC(C)=O)nc4)c3Cl)cccc21`: the IC50 amounted to 4.2 nM in assay [1] and 0.91 nM in assay [2]. The Relative agonistic activity in assay [7] worked out at 121%.
In the case of `COc1nc2c(OCc3c(Cl)ccc(N(C)C(=O)CNC(=O)/C=C/c4ccc(NC(C)=O)nc4)c3Cl)cccc2n1Cc1ccccc1`, the figures for the IC50 in assay [1] and in assay [2] were 26 nM and 2.5 nM, respectively. Moreover, the Relative agonistic activity came to 73.9% in assay [7] and 84.5% in assay [8].
Consider `Cc1cc(OCc2ccccn2)c2cccc(OCc3c(Cl)ccc(N(C)C(=O)CNC(=O)/C=C/c4ccc(NC(=O)Cc5ccncc5)nc4)c3Cl)c2n1`, for which the Relative agonistic activity in assay [3] was found to be 40.3%; in assay [4] it was 39.8%. Also, the IC50 in assay [2] amounted to 2.4 nM.
In the case of `CCOc1cc(C)nc2c(OCc3c(Cl)ccc(N(C)C(=O)CNC(=O)/C=C/c4ccc(C(=O)NC)cc4)c3Cl)cccc12`, the values for the IC50 in assay [1] and in assay [2] were 0.19 nM and 34 nM, respectively.
Consider `CNC(=O)c1ccc(/C=C/C(=O)NCC(=O)N(C)c2ccc(Cl)c(COc3cccc4c(OCc5ccccn5)cc(C)nc34)c2Cl)cc1`, for which the IC50 was 2.3 nM in assay [1] and 0.41 nM in assay [2]. Also, the Relative agonistic activity in assay [5] is 56.9%; in assay [7] it was 140%; in assay [3] it was 59.5%; in assay [4], 51.3%; in assay [8], 81.2%.
Take `CNC(=O)c1ccc(/C=C/C(=O)NCC(=O)N(C)c2ccc(Cl)c(COc3cccc4c(OCc5ccccn5)cc(C)nc34)c2Cl)cn1`: the Relative agonistic activity is 57.6% in assay [3] and 50.5% in assay [4]. Besides, in assay [2], the IC50 was found to be 1.4 nM.
As to `COc1nc2c(OCc3c(Cl)ccc(N(C)C(=O)CNC(=O)/C=C/c4ccc(NC(C)=O)nc4)c3Cl)cccc2n1C`, the values for the Relative agonistic activity in assay [7] and in assay [8] were 24.2% and 4.2%, respectively.
As to `COCCn1c(OC)nc2c(OCc3c(Cl)ccc(N(C)C(=O)CNC(=O)/C=C/c4ccc(NC(C)=O)nc4)c3Cl)cccc21`, the IC50 stood at 4.6 nM in assay [1] and 3.5 nM in assay [2]. Further, the Relative agonistic activity in assay [7] was 54.8%; in assay [8], 38.3%.
Take `Cc1cc(OCc2ccccn2)c2cccc(OCc3c(Cl)ccc(N(C)C(=O)CNC(=O)/C=C/c4ccc(N5CCCC5=O)cc4)c3Cl)c2n1`: the results for the Relative agonistic activity in assay [3] and in assay [4] were 67.4% and 42.9%, respectively. In addition, the IC50 in assay [2] came to 0.83 nM.
Consider `CNC(=O)c1ccc(/C=C/C(=O)NCC(=O)N(C)c2ccc(Cl)c(COc3cccc4c(OC5CCCC5)cc(C)nc34)c2Cl)cc1`, for which the IC50 came to 25 nM in assay [1] and 61 nM in assay [2].
As for `CNC(=O)c1ccc(/C=C/C(=O)NCC(=O)N(C)c2ccc(Cl)c(COc3cccc4c(OCC(=O)N(C)C)cc(C)nc34)c2Cl)cc1`, the results for the IC50 in assay [1] and in assay [2] were 30 nM and 3.7 nM, respectively. The Relative agonistic activity in assay [5] stood at 24.4%; in assay [3], 30.8%.
As to `COc1nc2c(OCc3c(Cl)ccc(N(C)C(=O)CNC(=O)/C=C/c4ccc(NC(C)=O)nc4)c3Cl)cccc2n1Cc1ccccn1`, the Relative agonistic activity in assay [7] is 89.5%; in assay [8], 114%. The compound also displayed an IC50 in assay [2] of 0.68 nM.
On to `Cc1cc(OCc2ccccn2)c2cccc(OCc3c(Cl)ccc(N(C)C(=O)CNC(=O)/C=C/c4ccc(C(=O)N(C)C)cc4)c3Cl)c2n1`, for which the Relative agonistic activity in assay [3] stood at 34.3%; in assay [4] it was 22.3%. In addition, the IC50 in assay [2] worked out at 1.4 nM.
As for `CNC(=O)c1ccc(/C=C/C(=O)NCC(=O)N(C)c2ccc(Cl)c(COc3cccc4c(OC(C)C)cc(C)nc34)c2Cl)cc1`, the IC50 in assay [1] came out at 1.2 nM; in assay [2], 13 nM.
Consider `CCCOc1cc(C)nc2c(OCc3c(Cl)ccc(N(C)C(=O)CNC(=O)/C=C/c4ccc(C(=O)NC)cc4)c3Cl)cccc12`, for which the IC50 came out at 1.2 nM in assay [1] and 77 nM in assay [2].
On the same counts, the results for `CNC(=O)c1ccc(/C=C/C(=O)NCC(=O)N(C)c2ccc(Cl)c(COc3cccc4c(OC)cc(C)nc34)c2Cl)cc1` are 0.23 nM and 8.1 nM.
